# Experimental data as given in article PMC13487472 (Blood, 2026).
# Tested on: ALL-SIL
# Assay: CTG assay in ALL-SIL
# Assay type: cell-based
# Settings: ABL-fusion-positive cell line, 72 hrs
# Outline: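 After 72 h, an equal volume of CellTiter-Glo was added and luminescence read as an ATP-based proxy for cell number. Signals were normalised to DMSO controls; triplicates; LC50 fitted with a 4-parameter dose-response model.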
smiles,measurement,value
Cc1nc(Nc2ncc(C(=O)Nc3c(C)cccc3Cl)s2)cc(N2CCN(CCO)CC2)n1 [dasatinib],Cytotoxicity in ALL-SIL,highly sensitive
